The values below come from PubChem BioAssay AID651999 (Sanford-Burnham Center for Chemical Genomics, 2013).

Values joined by “and” are separate entries in the source; they are usually repeats but may differ in a detail not shown here. Identical values can stand only once. Screen size: about 360,000 compounds; about 1,400 (0.39%) were called active. The sample holds actives, similar compounds and a random draw of the others, so the mix is not that of the screen.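 Rule for the calls: active = pattern-corrected inhibition above about 35%, with an unprinted fluorescence ratio check between 0.5 and 1.5 (limit read from the data, passing the limit was not always enough); inactive = the rest.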

Chain of COP9 signalosome complex subunit 5 (Homo sapiens) (Q92905 whole entry, looked up, one chain of several): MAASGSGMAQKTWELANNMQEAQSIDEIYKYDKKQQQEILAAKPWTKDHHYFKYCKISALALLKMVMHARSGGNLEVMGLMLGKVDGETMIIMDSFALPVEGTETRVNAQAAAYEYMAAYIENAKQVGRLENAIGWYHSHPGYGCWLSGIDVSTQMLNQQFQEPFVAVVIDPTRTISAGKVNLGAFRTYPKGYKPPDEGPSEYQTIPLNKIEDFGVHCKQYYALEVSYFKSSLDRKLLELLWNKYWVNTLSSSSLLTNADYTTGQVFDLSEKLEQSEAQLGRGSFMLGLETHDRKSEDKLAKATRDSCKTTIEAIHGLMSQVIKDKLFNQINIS

This test concerns the target COP9 signalosome complex subunit 5 (Homo sapiens) (UniProt Q92905). Nature of the test: CSN5 deneddylase inhibitors on cullin-RING ligase – biochemical, fluorescence polarization, uHTS, primary screen (AID 651999).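 Note: 0% = enzyme with substrate and 100% = substrate without enzyme.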 As to conditions: Purified CSN, SCF-Nedd8-OG deneddylation, at 12.5 µM, active compounds read high. A digest of the protocol:
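Detection – fluorescence polarization · System – HEK293T-derived human Csn5 enzyme · Controls – substrate-only high control, full reaction low control · Timing – 90 min, room temperature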
(In general: In fluorescence polarisation assays a small probe gives low polarisation when free and higher when bound to something large.)
For `Cn1ccc(=Nc2ccc(NC(=O)c3ccc(N=c4ccn(C)c5ccc([N+](=O)[O-])cc45)cc3)cc2)cc1`, the inhibition (commonly the change of the read-out against control, counted positive when it falls) was 114% (active). With `O=C(CCN1C(=O)c2ccncc2C1=O)Nc1ccc2c(c1)OCCO2` the figure was 5.06% (inactive); with `OC[C@@H]1CN(Cc2cccs2)C[C@H](n2cnc3c(Nc4ccccc4)ncnc32)O1`, 1.6% (inactive). Take `CN1CCN(c2ccc(S(=O)(=O)N3CCOCC3)cc2NC(=O)CCc2ccccc2)CC1`: the inhibition was 2.64% (inactive). With `CCOc1ccc(NC(=O)CN(C)CC(=O)NC(C)c2ccccc2)cc1OCC` (stereo not given) the figure was 2.1% (inactive); with `Cc1c(CNCCc2ccccc2)c(C(=O)O)c(C)n1-c1ccccc1`, -2.52% (inactive).

Consider `O=C(NCCCO)/C(=C\C=C\c1ccccc1)NC(=O)c1ccccc1Cl`, for which the inhibition is -3.06% (inactive). In the case of `CCc1nn(CCCN2CCN(c3cccc(Cl)c3)CC2)c(=O)n1CCOc1ccccc1`, the inhibition is -4.47% (inactive) and -2.79% (inactive).

With `O=C(O)C(c1ccccc1)N1C(=O)/C(=C\c2ccc(-c3cccc(Cl)c3)o2)SC1=S` (stereo not given), the inhibition is 93.7% (active). Regarding `COC(=O)N/N=C/c1c[n+]([O-])c2ccccc2[n+]1[O-]`, the inhibition was -7.07% (inactive). With `CCOc1ccc(NS(=O)(=O)c2ccc(C)c(C(N)=O)c2)cc1` the figure was 8.11% (inactive); with `CC1(C)C2CCC1(CS(=O)(=O)NCCc1c[nH]c3ccccc13)C(=O)C2` (stereo not given), -3.93% (inactive). As for `Cc1ccc(NC(=O)COc2ccc(/C=N\NC(=O)c3cccnc3)cc2)cc1C`, the inhibition was 158% (active).

Consider `O=C1NC2(CCCCC2)N=C1c1ccccc1`, for which the inhibition was -2.27% (inactive). With `Cc1cc(Br)cn2c(Cc3cccc(F)c3)c(-c3cccc(Br)c3)nc12`, the inhibition was 1.9% (inactive). `COc1ccc(C(c2nnnn2C2CCCC2)N2CCN(C/C=C/c3ccccc3)CC2)cc1` (stereo not given): the inhibition was -3.45% (inactive).

Turning to `CC(Oc1ccccc1)C(=O)Nc1oc(-c2ccco2)c(-c2ccco2)c1C#N` (stereo not given), the inhibition was 38.5% (active). With `O=C1CC(c2c(F)cccc2Cl)C(n2cncn2)C(O)=C1C1NCCc2ccccc21` (stereo not given) the figure was -3.94% (inactive); with `Cc1ccc(OCC(=O)Oc2ccccc2[N+](=O)[O-])cc1`, 1.14% (inactive).

On to `O=C1Nc2cc(C(=O)N3CCN(c4ccc(F)cc4)CC3)ccc2NC1CSCc1cccc(F)c1` (stereo not given), for which the inhibition is 51.2% (active). Take `COc1ccc(S(=O)(=O)N2CCN(CC(=O)N3c4ccccc4CC3C)CC2)cc1OC` (stereo not given): the inhibition is 18.4% (inactive). The result for `O=C(CN1CCN(c2ncc(C(F)(F)F)cc2Cl)CC1)Nc1ccc2c(c1)OCO2` reads 4.43% (inactive). The result for `CCCN(CC1CC1)C(=S)NC(=O)c1ccccc1Br` reads -6.61% (inactive); that for `CCC(C)Cn1c(O)cc2nn(-c3nc4ccccc4s3)c(=O)c-2c1C` (stereo not given), 35.4% (active); that for `O=C(NCCc1ccccc1)C(=O)NCC1OCCN1S(=O)(=O)c1cccs1` (stereo not given), 0% (inactive).

For `COc1ccc2c(c1)c(=Cc1ccc(N(C)C)cc1)c1cc(-c3ccccc3)[n+](C)n12`, the inhibition is 61.6% (active). Turning to `Cc1nonc1OCCn1nnnc1N`, the inhibition was -0.98% (inactive). The result for `CSCc1ccc(C(=O)Nc2cc(C)cc(C)c2)cc1` reads -3.14% (inactive); that for `CN1CCNC(=O)C1CC(=O)N1CC=C(c2ccc(F)cc2)CC1` (stereo not given), -1.53% (inactive); that for `COC(=O)c1c(-c2cccs2)csc1NC(=O)CSc1ncnc2sc(C)c(C)c12`, -5.37% (inactive). As to `O=C(N/N=C/c1ccc(Cl)cc1)c1nc2ccc([N+](=O)[O-])cc2c(=O)[nH]1`, the inhibition is 56.7% (active). The result for `Cc1ccc(CNS(=O)(=O)c2ccc3c(c2)N(C)CCO3)cc1` reads -2.61% (inactive); that for `Cc1cccc(C)c1NC(=O)C1CCCN1C(=O)OC(C)(C)C` (stereo not given), 1.38% (inactive). With `Cc1ccn(CCC(=O)N2c3ccccc3CC2C)n1` (stereo not given) the figure was 0.86% (inactive).

On to `CC(=O)Nc1cc(-c2ccc(N3CCN(C)CC3)cc2)cn2c(-c3ccc(F)cc3)cnc12`, for which the inhibition is 9.21% (inactive).

`CCC(C)(C)n1nnnc1CN1CCN(c2nc3ccc(C)cc3cc2C#N)CC1`: the inhibition was 1.36% (inactive). For `Cc1cccc(N2CCN(C(=O)/C=C/c3ccco3)CC2)c1C`, the inhibition was -6.8% (inactive). Consider `CC(=O)N1CCN(S(=O)(=O)c2c(F)cc(F)c(Cl)c2F)CC1`, for which the inhibition is -5.22% (inactive). Regarding `CC(C)N1CCC(NC(=O)Nc2ccccc2)CC1`, the inhibition is -2.66% (inactive). The result for `COCCCn1c(C(=O)NC2CCCCC2)cc2c(=O)n3cccc(C)c3nc21` reads -3.61% (inactive). Consider `O=C(NCc1ccccc1)C1=C[C@@H](c2ccc(C(F)(F)F)cc2)C[C@@H](OCc2ccc(CO)cc2)O1`, for which the inhibition is 4.14% (inactive). `O=C(NCCCn1ccnc1)c1cc2c(s1)CCCC2`: the inhibition is 0.16% (inactive).

In the case of `N#C/C(=C\C1=C(N2CCOCC2)C(=C\c2ccccc2)/CC1)C(=O)Nc1ccccc1F`, the inhibition was 59.9% (active). As for `Cc1ccc([C@H]2C[C@H](O)[C@@H](n3cc(COC(=O)c4ccccc4)nn3)CN2CC2CCCCC2)cc1`, the inhibition was -1.77% (inactive).

In the case of `COc1ccc(-n2nnc3c(=O)n(CC(=O)N4CCC(Cc5ccccc5)CC4)cnc32)cc1`, the inhibition is -0.9% (inactive).

For `Cc1ccc(NC(=O)CN(C)S(=O)(=O)c2cnc[nH]2)cc1C`, the inhibition is -2.5% (inactive). On to `Cc1sc2ncnc(SCC(=O)NC3CCS(=O)(=O)C3)c2c1C` (stereo not given), for which the inhibition is -1.73% (inactive).

As for `CCCn1c(C)cc(-c2csc(NC(=O)CCc3nc4ccccc4c(=O)[nH]3)n2)c1C`, the inhibition was 5.04% (inactive). The result for `Oc1ccc(N=Cc2c(O)ccc3ccccc23)cc1` reads 58.2% (active); that for `Cc1noc(C)c1S(=O)(=O)N(C)C[C@H]1Oc2ccc(NC(=O)C3CCCCC3)cc2C(=O)N([C@H](C)CO)C[C@@H]1C`, -5.26% (inactive); that for `CCOC(=O)C1CCCN(CCSc2ccc(C)cc2)C1` (stereo not given), -0.91% (inactive).

Take `CC1O[C@H](OC2C(COC3OC(CO)C(O)[C@H](O)C3O)OC(OC3CC[C@]4(C)C(CC[C@@]5(C)[C@@H]4C=C[C@]46OC[C@@]7(CCC(C)(C)C[C@H]74)C(O)C[C@@]56C)C3(C)C)C(O)C2O)C(O)C(O)C1O` (stereo not given in full): the inhibition is -2.09% (inactive). With `COc1ccc(CCNC2=CC(=O)CC(C)(C)C2)cc1` the figure was -5.48% (inactive); with `COc1cccc2c1C(=O)c1c(O)c3c(c(O)c1C2=O)CC(O)(C(C)=NNC(=O)c1ccc(Cl)c(Cl)c1)CC3OC1CC(N)C(O)C(C)O1` (stereo not given), -72.5% (inactive). The result for `C=CCc1ccc(OCCOc2cccc(/C=N/n3cnnc3)c2)c(OC)c1` reads 0.99% (inactive).

Take `CS(=O)(=O)c1ccc2c(c1)SC1=NC(=O)/C(=C/c3ccco3)C(=N)N12`: the inhibition is 58.8% (active).

As to `Cc1cc(C)c(S(=O)(=O)NCC(c2ccc3c(c2)OCO3)N2CCOCC2)c(C)c1` (stereo not given), the inhibition was 4.99% (inactive). With `Cc1cccc(OCC(=O)NCCNC(=O)c2cccnc2)c1` the figure was 0.16% (inactive); with `Cc1cccn2c(=O)c3cc(C(=O)NC4CCCCC4)sc3nc12`, 38.6% (active); with `N#Cc1cc([N+](=O)[O-])ccc1Oc1cccc(/C=N/NC(=O)c2ccc(Cl)cc2)c1`, 1.22% (inactive). For the compound `CCOC(=O)c1cc(NC(=O)c2ccc(Cl)cc2)c(=O)oc1-c1ccccc1`, the inhibition was -2.25% (inactive). For `O=C(CCN1C(=O)/C(=C/c2cccs2)SC1=S)NNC(=O)c1cccc(O)c1`, the inhibition was 51.4% (active). The result for `COc1ccc(NC(=O)CC2SC(N3CCCCC3)=NC2=O)cc1OC` (stereo not given) reads 0.22% (inactive); that for `CC(=O)NS(=O)(=O)c1ccc(NC(=O)/C=C/c2ccccc2Cl)cc1`, 4.02% (inactive). Regarding `CC(=O)c1nnn(-c2ccc(Cl)cc2C#N)c1C`, the inhibition was 0.92% (inactive). With `Cc1cc2nc(-c3ccc(Cl)cc3)c(Cc3cccc(F)c3)n2c(C)c1Br` the figure was 3.52% (inactive); with `COc1ccc2c(c1)OC(O)(C(F)(F)C(F)F)CC2=O` (stereo not given), 2.02% (inactive). The result for `COc1cccc(C(O)c2ncc(-c3ccc4ccccc4c3)[nH]2)c1` (stereo not given) reads -4.1% (inactive); that for `Cc1ccc(-c2nn(-c3ccccc3)cc2/C=C2\SC(=S)N(CCCCCC(=O)O)C2=O)o1`, 66.1% (active). With `CCN(CC(=O)NCC(=O)Nc1cccc(C)c1C)Cc1ccccc1` the figure was 1.96% (inactive); with `O=C(CC1Oc2ccccc2NC1=O)NCCCN1CCN(Cc2ccccc2)CC1` (stereo not given), -8.5% (inactive). `C=CCSc1nnc(Cn2c(=O)sc3ccccc32)n1C`: the inhibition is 7.9% (inactive).

Take `Cc1ccc(N=C2NC(=O)/C(=C/C=C/c3ccco3)S2)cc1C`: the inhibition is 51.9% (active). With `O=c1ccc(-c2ccc(S(=O)(=O)Nc3ccccc3)o2)n[nH]1` the figure was 6.31% (inactive). The result for `O=C(NCc1cccs1)c1ccc(Br)o1` reads -0.05% (inactive). Regarding `Cc1nn(C)c(Cl)c1CN1CCC(Oc2ccc(C(=O)N3CCCC3)cc2)CC1`, the inhibition is -0.97% (inactive).

Take `Cc1ccc(-c2nc3c(C)cc(Br)cn3c2Cc2ccccc2)cc1`: the inhibition was -3.35% (inactive). For `Cc1cc(O)c(Sc2ccccc2)c(=O)o1`, the inhibition is 0.39% (inactive). As to `CCC(C)[C@@H](C(=O)N1CCNCC1)n1cc(CCCCN)nn1` (stereo not given in full), the inhibition was -2.15% (inactive).

Turning to `CCN1/C(=C\c2ccc3ccccc3[n+]2CC)Sc2cc(C)ccc21`, the inhibition is 62.2% (active).

In the case of `CC1CC(C)CN(C(=O)CCNC(=O)Cn2cnc3ccccc3c2=O)C1` (stereo not given), the inhibition was -0.46% (inactive). The result for `COc1ccc(C)cc1NC(=O)c1cc(-c2ccccc2)nc2c1cnn2C(C)C` reads -2.82% (inactive). For `O=C(CN1C(=O)CCS(=O)(=O)c2ccccc21)NCc1ccc(F)cc1`, the inhibition was 2.38% (inactive). In the case of `CC1CCCN(C(=O)Cn2c(=O)oc3cc(S(=O)(=O)N4CCCCC4C)ccc32)C1` (stereo not given), the inhibition was -0.78% (inactive). The result for `COc1ccc(CCc2nc(-c3cccs3)no2)cc1` reads 1.58% (inactive); that for `C/C(=N/NS(=O)(=O)c1ccccc1)c1ccc(NC(=O)C(F)(F)F)cc1`, -3.71% (inactive); that for `C=CCSc1nc2c(c(=O)[nH]1)C(C(C)C)C(C#N)=C(N)O2` (stereo not given), -4.61% (inactive).

Regarding `O=C(CNC(=O)c1ccccc1F)c1ccc(Br)cc1`, the inhibition was 3.53% (inactive).

`Cc1ccc(CSCC2Nc3ccc(C(=O)N4CCN(c5ccc(F)cc5)CC4)cc3NC2=O)cc1` (stereo not given): the inhibition is 25.2% (inactive). On to `CCN(C(=O)Cc1c(C(=O)O)n(CC)c2ccccc12)c1ccccc1C`, for which the inhibition was -2.24% (inactive).
